The source of these data is ChEMBL document CHEMBL1177638, “Synthesis of pyrrolo[3,2-h]quinolinones with good photochemotherapeutic activity and no DNA damage” (Bioorg Med Chem, 2010).

SMILES strings stand for the structures.

For one experiment, the system named is Jurkat. Description: Phototoxicity against human Jurkat cells irradiated with 3.75 J/cm'2 after 72 hrs by MTT assay. Particulars: light or radiation study. In kind it is functional, cell-based. In outline: (§1)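 Cells were seeded at 8 × 10³ and preincubated 18 h at 37 °C, 5% CO₂. Jurkat and K-562 grew in RPMI-1640, MCF-7 and NCTC-2544 in DMEM, and LoVo in Ham's F12, all with 10% FBS plus penicillin and streptomycin. Compounds in DMSO were diluted in HBSS, pH 7.2 (range 20–0.31; DMSO ≤1%) and applied 30 min at 37 °C. Wells were then UV-A irradiated (365 nm; 2.5 or 3.75 J/cm²), medium was replaced, and MTT was read after 72 h.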
The compound `N#Cc1cc2c([nH]c1=O)-c1c(ccn1S(=O)(=O)c1ccccc1)CC2` yielded a concentration for half-maximal inhibition (IC50) greater than 20 µM.
Same read-out and setting: the value for `Cc1ccc(Cn2ccc3c2-c2[nH]c(=O)c(S(=O)(=O)c4ccccc4)cc2CC3)cc1` was 1.2 µM; that for `Cn1ccc2c1-c1[nH]c(=O)c(S(=O)(=O)c3ccccc3)cc1CC2` was greater than 20 µM; that for `O=c1[nH]c2c(cc1S(=O)(=O)c1ccccc1)CCc1ccn(Cc3ccccc3)c1-2` was 1.1 µM.
The compound `O=c1[nH]c2c(cc1S(=O)(=O)c1ccccc1)CCc1ccn(S(=O)(=O)c3ccccc3)c1-2` returned an IC50 greater than 20 µM.

The next experiment relates to MCF7. Description: Phototoxicity against human MCF7 cells irradiated with 2.5 J/cm'2 after 72 hrs by MTT assay. As to conditions: MCF7, light or radiation study. Format: functional, cell-based. The gist of the method: as §1
On to `N#Cc1cc2c([nH]c1=O)-c1c(ccn1S(=O)(=O)c1ccccc1)CC2`, for which the 50% inhibitory concentration (IC50) was greater than 20 µM.
The compound `Cc1ccc(Cn2ccc3c2-c2[nH]c(=O)c(S(=O)(=O)c4ccccc4)cc2CC3)cc1` showed an IC50 of 3.8 µM.
Regarding `Cn1ccc2c1-c1[nH]c(=O)c(S(=O)(=O)c3ccccc3)cc1CC2`, the IC50 was greater than 20 µM.
Still for that read-out and setting: the value for `O=c1[nH]c2c(cc1S(=O)(=O)c1ccccc1)CCc1ccn(Cc3ccccc3)c1-2` was 4 µM; that for `O=c1[nH]c2c(cc1S(=O)(=O)c1ccccc1)CCc1ccn(S(=O)(=O)c3ccccc3)c1-2` was greater than 20 µM.

System in the next experiment: not listed separately
The experiment in a line: Phototoxicity against human sNCTC-2544 cells irradiated with 3.75 J/cm'2 after 72 hrs by MTT assay. Format: functional, cell-based. Particulars: NCTC-2544, light or radiation study. In outline:
as §1
`N#Cc1cc2c([nH]c1=O)-c1c(ccn1S(=O)(=O)c1ccccc1)CC2` registered an IC50 greater than 20 µM.
On the same count and under the same terms, for `Cc1ccc(Cn2ccc3c2-c2[nH]c(=O)c(S(=O)(=O)c4ccccc4)cc2CC3)cc1` the value was 2.6 µM; for `Cn1ccc2c1-c1[nH]c(=O)c(S(=O)(=O)c3ccccc3)cc1CC2`, greater than 20 µM; for `O=c1[nH]c2c(cc1S(=O)(=O)c1ccccc1)CCc1ccn(Cc3ccccc3)c1-2`, 5.5 µM.
Still for that read-out and setting: the value for `O=c1[nH]c2c(cc1S(=O)(=O)c1ccccc1)CCc1ccn(S(=O)(=O)c3ccccc3)c1-2` was greater than 20 µM.

The test system of a further experiment is K562. The experiment in a line: Phototoxicity against human K562 cells irradiated with 2.5 J/cm'2 after 72 hrs by MTT assay. In kind it is functional, cell-based. Particulars: K562, light or radiation study. The gist of the method:
as §1
Consider `N#Cc1cc2c([nH]c1=O)-c1c(ccn1S(=O)(=O)c1ccccc1)CC2`, for which the half-maximal inhibitory concentration (IC50) is greater than 20 µM.
Consider `Cc1ccc(Cn2ccc3c2-c2[nH]c(=O)c(S(=O)(=O)c4ccccc4)cc2CC3)cc1`, for which the midpoint of inhibition, the IC50, lay at 2.7 µM.
`Cn1ccc2c1-c1[nH]c(=O)c(S(=O)(=O)c3ccccc3)cc1CC2` came in with an IC50 greater than 20 µM.
On the same count and under the same terms, for `O=c1[nH]c2c(cc1S(=O)(=O)c1ccccc1)CCc1ccn(Cc3ccccc3)c1-2` the value was 4.8 µM; for `O=c1[nH]c2c(cc1S(=O)(=O)c1ccccc1)CCc1ccn(S(=O)(=O)c3ccccc3)c1-2`, greater than 20 µM.

The subject of a further experiment is Jurkat. Description: Phototoxicity against human Jurkat cells irradiated with 2.5 J/cm'2 after 72 hrs by MTT assay. Format: functional, cell-based. As to conditions: light or radiation study. In outline:
as §1
With `N#Cc1cc2c([nH]c1=O)-c1c(ccn1S(=O)(=O)c1ccccc1)CC2`, the half-inhibitory concentration (IC50) is greater than 20 µM.
Still for that read-out and setting: the value for `Cc1ccc(Cn2ccc3c2-c2[nH]c(=O)c(S(=O)(=O)c4ccccc4)cc2CC3)cc1` was 1.6 µM; that for `Cn1ccc2c1-c1[nH]c(=O)c(S(=O)(=O)c3ccccc3)cc1CC2` was greater than 20 µM; that for `O=c1[nH]c2c(cc1S(=O)(=O)c1ccccc1)CCc1ccn(Cc3ccccc3)c1-2` was 1.3 µM.
Take `O=c1[nH]c2c(cc1S(=O)(=O)c1ccccc1)CCc1ccn(S(=O)(=O)c3ccccc3)c1-2`: the IC50 was greater than 20 µM.

System in a further experiment: not listed separately
Description: Phototoxicity against human sNCTC-2544 cells irradiated with 2.5 J/cm'2 after 72 hrs by MTT assay. Particulars: NCTC-2544, light or radiation study. Format: functional, cell-based. In outline: as §1
`N#Cc1cc2c([nH]c1=O)-c1c(ccn1S(=O)(=O)c1ccccc1)CC2` yielded an IC50 greater than 20 µM.
Compound `Cc1ccc(Cn2ccc3c2-c2[nH]c(=O)c(S(=O)(=O)c4ccccc4)cc2CC3)cc1` returned an IC50 of 3.3 µM.
On the same count and under the same terms, for `Cn1ccc2c1-c1[nH]c(=O)c(S(=O)(=O)c3ccccc3)cc1CC2` the value was greater than 20 µM; for `O=c1[nH]c2c(cc1S(=O)(=O)c1ccccc1)CCc1ccn(Cc3ccccc3)c1-2`, 7.5 µM; for `O=c1[nH]c2c(cc1S(=O)(=O)c1ccccc1)CCc1ccn(S(=O)(=O)c3ccccc3)c1-2`, greater than 20 µM.

Another experiment relates to MCF7. Description: Phototoxicity against human MCF7 cells irradiated with 3.75 J/cm'2 after 72 hrs by MTT assay. Format: functional, cell-based. As to conditions: MCF7, light or radiation study. In outline: as §1
`N#Cc1cc2c([nH]c1=O)-c1c(ccn1S(=O)(=O)c1ccccc1)CC2` had an IC50 greater than 20 µM.
The same measure, in the same setting: the value for `Cc1ccc(Cn2ccc3c2-c2[nH]c(=O)c(S(=O)(=O)c4ccccc4)cc2CC3)cc1` was 2.4 µM; that for `Cn1ccc2c1-c1[nH]c(=O)c(S(=O)(=O)c3ccccc3)cc1CC2` was greater than 20 µM; that for `O=c1[nH]c2c(cc1S(=O)(=O)c1ccccc1)CCc1ccn(Cc3ccccc3)c1-2` was 1.7 µM.
Still for that read-out and setting: for `O=c1[nH]c2c(cc1S(=O)(=O)c1ccccc1)CCc1ccn(S(=O)(=O)c3ccccc3)c1-2` the value was greater than 20 µM.

A further experiment relates to LoVo. Description: Phototoxicity against human LoVo cells irradiated with 3.75 J/cm'2 after 72 hrs by MTT assay. As to conditions: light or radiation study. In kind it is functional, cell-based. The gist of the method:
as §1
Consider `N#Cc1cc2c([nH]c1=O)-c1c(ccn1S(=O)(=O)c1ccccc1)CC2`, for which the concentration for half-maximal inhibition (IC50) is greater than 20 µM.
Same read-out and setting: for `Cc1ccc(Cn2ccc3c2-c2[nH]c(=O)c(S(=O)(=O)c4ccccc4)cc2CC3)cc1` the value was 2.3 µM; for `Cn1ccc2c1-c1[nH]c(=O)c(S(=O)(=O)c3ccccc3)cc1CC2`, greater than 20 µM; for `O=c1[nH]c2c(cc1S(=O)(=O)c1ccccc1)CCc1ccn(Cc3ccccc3)c1-2`, 2.2 µM.
Same read-out and setting: the value for `O=c1[nH]c2c(cc1S(=O)(=O)c1ccccc1)CCc1ccn(S(=O)(=O)c3ccccc3)c1-2` was greater than 20 µM.

In a further experiment the test system is LoVo. The experiment in a line: Phototoxicity against human LoVo cells irradiated with 2.5 J/cm'2 after 72 hrs by MTT assay. In kind it is functional, cell-based. Particulars: light or radiation study. The gist of the method:
as §1
In turn, `N#Cc1cc2c([nH]c1=O)-c1c(ccn1S(=O)(=O)c1ccccc1)CC2` gave an IC50 greater than 20 µM.
The compound `Cc1ccc(Cn2ccc3c2-c2[nH]c(=O)c(S(=O)(=O)c4ccccc4)cc2CC3)cc1` showed an IC50 of 2.7 µM.
Still for that read-out and setting: the value for `Cn1ccc2c1-c1[nH]c(=O)c(S(=O)(=O)c3ccccc3)cc1CC2` was greater than 20 µM; that for `O=c1[nH]c2c(cc1S(=O)(=O)c1ccccc1)CCc1ccn(Cc3ccccc3)c1-2` was 2.6 µM.
On the same count and under the same terms, the value for `O=c1[nH]c2c(cc1S(=O)(=O)c1ccccc1)CCc1ccn(S(=O)(=O)c3ccccc3)c1-2` was greater than 20 µM.

In another experiment the test system is K562. The experiment in a line: Phototoxicity against human K562 cells irradiated with 3.75 J/cm'2 after 72 hrs by MTT assay. Format: functional, cell-based. Particulars: K562, light or radiation study. In outline: as §1
`N#Cc1cc2c([nH]c1=O)-c1c(ccn1S(=O)(=O)c1ccccc1)CC2`: the IC50 was greater than 20 µM.
The same measure, in the same setting: the value for `Cc1ccc(Cn2ccc3c2-c2[nH]c(=O)c(S(=O)(=O)c4ccccc4)cc2CC3)cc1` was 2.4 µM; that for `Cn1ccc2c1-c1[nH]c(=O)c(S(=O)(=O)c3ccccc3)cc1CC2` was greater than 20 µM; that for `O=c1[nH]c2c(cc1S(=O)(=O)c1ccccc1)CCc1ccn(Cc3ccccc3)c1-2` was 3.3 µM.
Same read-out and setting: for `O=c1[nH]c2c(cc1S(=O)(=O)c1ccccc1)CCc1ccn(S(=O)(=O)c3ccccc3)c1-2` the value was greater than 20 µM.
